Experiment [1] concerns Escherichia coli. Kind of experiment: In vitro antibacterial activity against Escherichia coli NIHJ JC-2,(gram-negative).
Experiment [2] concerns Pseudomonas aeruginosa. Kind of experiment: In vitro antibacterial activity against Pseudomonas aeruginosa IFO 3445,Pa(I),(gram-negative). The class given is functional. The procedure, abridged:
(§1)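 MIC by serial 2-fold agar dilution on Mueller–Hinton agar; inoculum about 10^6 CFU/mL; MIC taken as lowest concentration preventing visible growth after 18 h at 37 °C.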

The test system of experiment [3] is Escherichia coli. Kind of experiment: In vitro antibacterial activity was measured against nalidixic acid resistant strain 3 from Escherichia coli KC-14. The class given is functional. The method, boiled down: (§2)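 MIC by serial 2-fold agar dilution on Mueller–Hinton agar, inoculum about 10^6 CFU/mL. Plates were incubated 37 °C for 18 h. MIC was the lowest concentration preventing visible growth.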

Experiment [4] relates to Escherichia coli. Kind of experiment: In vitro antibacterial activity was measured against nalidixic acid resistant strain 2 from Escherichia coli KC-14. The class given is functional. The method, boiled down:
as §2

Experiment [5] relates to Escherichia coli. Kind of experiment: The effect on systematic infection in mice infected with Escherichia coli KC-14, administered perorally. The class given is functional. The method, boiled down: (§3)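 Male ddY mice (20–22 g), five per group, received 0.5 mL bacterial dilution intraperitoneally at 35 or 500 times the 50% lethal dose. Compound was given orally 1 h postinfection, suspended in 0.5% sodium (carboxymethyl)cellulose or dissolved in sterile distilled water. Survival was scored after 1 week. Oral ED50 was reported with 95% confidence limits.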

For experiment [6], the system named is Pseudomonas aeruginosa. Kind of experiment: In vitro antibacterial activity against Pseudomonas aeruginosa E-2,Pa(E),(gram-negative). The class given is functional. The procedure, abridged: as §1
The test system of experiment [7] is Escherichia coli. Kind of experiment: In vitro antibacterial activity was measured against nalidixic acid resistant strain 1 from Escherichia coli KC-14. The class given is functional. The method, boiled down:
as §2

The test system of experiment [8] is Escherichia coli. Kind of experiment: In vitro antibacterial activity was measured against nalidixic acid resistant strain 7 from Escherichia coli KC-14. The class given is functional. The method, boiled down:
as §2

In experiment [9] the test system is Escherichia coli. Kind of experiment: In vitro antibacterial activity was measured against nalidixic acid resistant strain 6 from Escherichia coli KC-14. The class given is functional. The procedure, abridged:
as §2

Experiment [10] has as its system Staphylococcus aureus. Kind of experiment: In vitro antibacterial activity against staphylococcus aureus FDA 209P JC-1,Sa(F)(gram-positive). The class given is functional. The procedure, abridged:
as §1

Experiment [11] concerns Escherichia coli. Kind of experiment: In vitro antibacterial activity against Escherichia coli KC-14, Ec(K), (gram-negative). The class given is functional. The procedure, abridged: as §1
In experiment [12] the test system is Staphylococcus aureus. Kind of experiment: The effect on systematic infection in mice infected with Staphylococcus aureus IID 803, administered perorally. The class given is functional. The procedure, abridged:
as §3

Experiment [13] concerns Staphylococcus epidermidis. Kind of experiment: In vitro antibacterial activity against staphylococcus epidermidis IAM 1296, (gram-positive). The class given is functional. The method, boiled down:
as §1

In experiment [14] the test system is Enterococcus faecalis. Kind of experiment: In vitro antibacterial activity against Enterococcus faecalis IID 682,[…],(gram-positive). The class given is functional. The procedure, abridged: as §1
The subject of experiment [15] is Escherichia coli. Kind of experiment: In vitro antibacterial activity was measured against nalidixic acid resistant strain 4 from Escherichia coli KC-14. The class given is functional. The method, boiled down:
as §2

Experiment [16] relates to Pseudomonas aeruginosa. Kind of experiment: The effect on systematic infection in mice infected with Pseudomonas aeruginosa E-2, administered perorally. The class given is functional.
The subject of the next experiment is Klebsiella pneumoniae. Kind of experiment: In vitro antibacterial activity against klebsiella pneumoniae B54,Kp,(gram-negative). The class given is functional.
In experiment [17] the test system is Staphylococcus aureus. Kind of experiment: In vitro antibacterial activity against staphylococcus aureus IID 803,(gram-positive). The class given is functional. The procedure, abridged: as §1
Experiment [18] concerns Escherichia coli. Kind of experiment: In vitro antibacterial activity was measured against nalidixic acid resistant strain 5 from Escherichia coli KC-14. The class given is functional. The procedure, abridged: as §2
Experiment [19] deals with Enterococcus faecalis. Kind of experiment: In vitro antibacterial activity against Enterococcus faecalis IID 682,Ef.([…]). The class given is functional. The method, boiled down:
as §1

Experiment [20] concerns Pseudomonas aeruginosa. Kind of experiment: The effect on systematic infection in mice infected with Pseudomonas aeruginosa, administered perorally. The class given is functional. The method, boiled down: as §3

≈ marks a conversion by molar mass, not a printed value.

On to `CN1CCN(c2c(F)cc3c(=O)c(C(=O)O)c4scc5n4c3c2OC5)CC1.Cl`, for which the minimal inhibitory concentration (MIC) with Escherichia coli [1] stood at 0.1 µg/mL; against Pseudomonas aeruginosa [2] it was 0.78 µg/mL; in the experiment on Escherichia coli [3], 0.39 µg/mL; against Escherichia coli [4], 3.13 µg/mL; against Pseudomonas aeruginosa [6], 0.78 µg/mL; against Escherichia coli [7], 1.56 µg/mL. Further, the MIC with Escherichia coli [8] is 0.2 µg/mL; with Escherichia coli [9], 0.39 µg/mL; against Staphylococcus aureus [10] it was 0.1 µg/mL; against Escherichia coli [11] it was 0.1 µg/mL; in experiment [13], 0.2 µg/mL; with Enterococcus faecalis [14], 0.39 µg/mL. Besides, the MIC is 0.2 µg/mL with Escherichia coli [15], 0.1 µg/mL in the experiment with Klebsiella pneumoniae, 0.1 µg/mL in the experiment with Staphylococcus aureus [17] and 0.39 µg/mL in the experiment on Escherichia coli [18]. The results for the ED50 in the experiment with Escherichia coli [5], in the experiment on Staphylococcus aureus [12] and in the experiment on Pseudomonas aeruginosa [16] were 1.01 mg/kg, 8.1 mg/kg and 17.7 mg/kg, respectively.
For the compound `COc1c(F)cc2c(=O)c(C(=O)O)c3scc4n3c2c1OC4`, the MIC in the experiment with Pseudomonas aeruginosa [2] was 3.13 µg/mL (≈ 9.74 µM); against Pseudomonas aeruginosa [6], 6.25 µg/mL (≈ 19.5 µM); in the experiment on Staphylococcus aureus [10], 0.2 µg/mL (≈ 0.623 µM); in the experiment with Escherichia coli [11] it was 0.78 µg/mL (≈ 2.43 µM); in experiment [13], 0.39 µg/mL (≈ 1.21 µM); with Enterococcus faecalis [14], 6.25 µg/mL (≈ 19.5 µM). Further, the results for the MIC with Enterococcus faecalis [19], in the experiment with Klebsiella pneumoniae and against Staphylococcus aureus [17] were 6.25 µg/mL (≈ 19.5 µM), 0.2 µg/mL (≈ 0.623 µM) and 0.2 µg/mL (≈ 0.623 µM), respectively.
Turning to `CC1COc2c(N3CCNCC3)c(F)cc3c(=O)c(C(=O)O)cn1c23` (configuration not stated), the MIC against Escherichia coli [1] stood at 0.1 µg/mL (≈ 0.288 µM); against Pseudomonas aeruginosa [2] it was 1.56 µg/mL (≈ 4.49 µM); with Escherichia coli [3] it was 0.78 µg/mL (≈ 2.25 µM); with Escherichia coli [4], 6.25 µg/mL (≈ 18 µM); in the experiment with Pseudomonas aeruginosa [6], 1.56 µg/mL (≈ 4.49 µM); in the experiment on Escherichia coli [7], 6.25 µg/mL (≈ 18 µM). Moreover, the minimal inhibitory concentration (MIC) amounted to 0.39 µg/mL (≈ 1.12 µM) with Escherichia coli [8]; 0.78 µg/mL (≈ 2.25 µM) in the experiment on Escherichia coli [9]; 0.39 µg/mL (≈ 1.12 µM) with Staphylococcus aureus [10]; 0.1 µg/mL (≈ 0.288 µM) against Escherichia coli [11]; 0.78 µg/mL (≈ 2.25 µM) in experiment [13]; 1.56 µg/mL (≈ 4.49 µM) in the experiment with Enterococcus faecalis [14]. The MIC in the experiment with Escherichia coli [15] turned out to be 0.39 µg/mL (≈ 1.12 µM); against Klebsiella pneumoniae it was 0.1 µg/mL (≈ 0.288 µM); against Staphylococcus aureus [17], 0.39 µg/mL (≈ 1.12 µM); in the experiment on Escherichia coli [18], 0.78 µg/mL (≈ 2.25 µM). For the same compound, the ED50 came out at 1.1 mg/kg in the experiment with Escherichia coli [5], 22.9 µg/mL (≈ 65.9 µM) in the experiment with Pseudomonas aeruginosa [20] and 11.5 mg/kg with Staphylococcus aureus [12].

For the origin of these results see ChEMBL document CHEMBL1126175, “Synthesis and antibacterial activity of new tetracyclic quinolone antibacterials” (J Med Chem, 1992).
